System: Japanese patients with advanced solid tumors
Assay: Phase 1 study: safety, tolerability, DLT and treatment-emergent adverse events
Type: in vivo, human
Procedure, shortened: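 Open-label single-arm dose levels of 80 or 105 mg/m2 IV were given on day 1 of 14-day cycles, with at most 6 patients per level. Adverse events were graded by CTCAE v4.03. DLTs were related events in cycle 1 meeting predefined hematologic or nonhematologic criteria. Tolerability required a cycle 1 DLT rate <33%. Primary G-CSF prophylaxis was barred during DLT evaluation; G-CSF was allowed for treatment-emergent neutropenia and as secondary prophylaxis.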

COc1cccc(OCCCN)c1-c1cc(Nc2cnc(C#N)cn2)n[nH]1 [Prexasertib]
Serious AE reported in one patient (80 mg/m^2, 2 (anemia and thrombocytopenia) related to study treatment, constipation not): 3 serious AE | TEAE related to study treatment: Anemia (80 mg/m^2 N = 6, Any grade): 3 (50.0) n (%) | TEAE related to study treatment: Any (80 mg/m^2 N = 6, Any grade): 6 (100) n (%) | TEAE related to study treatment: Atrial fibrillation (80 mg/m^2 N = 6, Any grade): 1 (16.7) n (%) | TEAE related to study treatment: Constipation (80 mg/m^2 N = 6, Any grade): 2 (33.3) n (%) | TEAE related to study treatment: ECG QT prolonged (80 mg/m^2 N = 6, Any grade): 2 (33.3) n (%) | TEAE related to study treatment: Fatigue (80 mg/m^2 N = 6, Any grade): 1 (16.7) n (%) | TEAE related to study treatment: Febrile neutropenia (80 mg/m^2 N = 6, Any grade): 1 (16.7) n (%) | TEAE related to study treatment: Headache (80 mg/m^2 N = 6, Any grade): 0 n (%) | TEAE related to study treatment: Hypocalcemia (80 mg/m^2 N = 6, Any grade): 0 n (%) | TEAE related to study treatment: Leukopenia (80 mg/m^2 N = 6, Any grade): 6 (100) n (%) | TEAE related to study treatment: Lung infection (80 mg/m^2 N = 6, Any grade): 1 (16.7) n (%) | TEAE related to study treatment: Lymphocytopenia (80 mg/m^2 N = 6, Any grade): 2 (33.3) n (%) | TEAE related to study treatment: Nausea (80 mg/m^2 N = 6, Any grade): 2 (33.3) n (%) | TEAE related to study treatment: Neutropenia (80 mg/m^2 N = 6, Any grade): 5 (83.3) n (%) | TEAE related to study treatment: Pyrexia (80 mg/m^2 N = 6, Any grade): 1 (16.7) n (%) | TEAE related to study treatment: Rash (80 mg/m^2 N = 6, Any grade): 1 (16.7) n (%) | TEAE related to study treatment: Rash maculopapular (80 mg/m^2 N = 6, Any grade): 1 (16.7) n (%) | TEAE related to study treatment: SVE (supraventricular extrasystoles) (80 mg/m^2 N = 6, Any grade): 1 (16.7) n (%) | TEAE related to study treatment: Stomatitis (80 mg/m^2 N = 6, Any grade): 1 (16.7) n (%) | TEAE related to study treatment: Thrombocytopenia (80 mg/m^2 N = 6, Any grade): 4 (66.7) n (%) | TEAE related to study treatment: Anemia (80 mg/m^2 N = 6, Grade 3): 1 (16.7) n (%) | TEAE related to study treatment: Any (80 mg/m^2 N = 6, Grade 3): 2 (33.3) n (%) | TEAE related to study treatment: Atrial fibrillation (80 mg/m^2 N = 6, Grade 3): 0 n (%) | TEAE related to study treatment: Constipation (80 mg/m^2 N = 6, Grade 3): 0 n (%) | TEAE related to study treatment: ECG QT prolonged (80 mg/m^2 N = 6, Grade 3): 0 n (%) | TEAE related to study treatment: Fatigue (80 mg/m^2 N = 6, Grade 3): 0 n (%) | TEAE related to study treatment: Febrile neutropenia (80 mg/m^2 N = 6, Grade 3): 0 n (%) | TEAE related to study treatment: Headache (80 mg/m^2 N = 6, Grade 3): 0 n (%) | TEAE related to study treatment: Hypocalcemia (80 mg/m^2 N = 6, Grade 3): 0 n (%) | TEAE related to study treatment: Leukopenia (80 mg/m^2 N = 6, Grade 3): 1 (16.7) n (%) | TEAE related to study treatment: Lung infection (80 mg/m^2 N = 6, Grade 3): 0 n (%) | TEAE related to study treatment: Lymphocytopenia (80 mg/m^2 N = 6, Grade 3): 1 (16.7) n (%) | TEAE related to study treatment: Nausea (80 mg/m^2 N = 6, Grade 3): 0 n (%) | TEAE related to study treatment: Neutropenia (80 mg/m^2 N = 6, Grade 3): 1 (16.7) n (%) | TEAE related to study treatment: Pyrexia (80 mg/m^2 N = 6, Grade 3): 0 n (%) | TEAE related to study treatment: Rash (80 mg/m^2 N = 6, Grade 3): 0 n (%) | TEAE related to study treatment: Rash maculopapular (80 mg/m^2 N = 6, Grade 3): 0 n (%) | TEAE related to study treatment: SVE (supraventricular extrasystoles) (80 mg/m^2 N = 6, Grade 3): 0 n (%) | TEAE related to study treatment: Stomatitis (80 mg/m^2 N = 6, Grade 3): 0 n (%) | TEAE related to study treatment: Thrombocytopenia (80 mg/m^2 N = 6, Grade 3): 2 (33.3) n (%) | TEAE related to study treatment: Anemia (80 mg/m^2 N = 6, Grade 3 + 4): 2 (33.3) n (%) | TEAE related to study treatment: Any (80 mg/m^2 N = 6, Grade 3 + 4): 6 (100) n (%) | TEAE related to study treatment: Atrial fibrillation (80 mg/m^2 N = 6, Grade 3 + 4): 0 n (%) | TEAE related to study treatment: Constipation (80 mg/m^2 N = 6, Grade 3 + 4): 0 n (%) | TEAE related to study treatment: ECG QT prolonged (80 mg/m^2 N = 6, Grade 3 + 4): 0 n (%) | TEAE related to study treatment: Fatigue (80 mg/m^2 N = 6, Grade 3 + 4): 0 n (%) | TEAE related to study treatment: Febrile neutropenia (80 mg/m^2 N = 6, Grade 3 + 4): 1 (16.7) n (%) | TEAE related to study treatment: Headache (80 mg/m^2 N = 6, Grade 3 + 4): 0 n (%) | TEAE related to study treatment: Hypocalcemia (80 mg/m^2 N = 6, Grade 3 + 4): 0 n (%) | TEAE related to study treatment: Leukopenia (80 mg/m^2 N = 6, Grade 3 + 4): 4 (66.7) n (%) | TEAE related to study treatment: Lung infection (80 mg/m^2 N = 6, Grade 3 + 4): 0 n (%) | TEAE related to study treatment: Lymphocytopenia (80 mg/m^2 N = 6, Grade 3 + 4): 1 (16.7) n (%) | TEAE related to study treatment: Nausea (80 mg/m^2 N = 6, Grade 3 + 4): 0 n (%) | TEAE related to study treatment: Neutropenia (80 mg/m^2 N = 6, Grade 3 + 4): 4 (66.7) n (%) | TEAE related to study treatment: Pyrexia (80 mg/m^2 N = 6, Grade 3 + 4): 0 n (%) | TEAE related to study treatment: Rash (80 mg/m^2 N = 6, Grade 3 + 4): 0 n (%) | TEAE related to study treatment: Rash maculopapular (80 mg/m^2 N = 6, Grade 3 + 4): 0 n (%) | TEAE related to study treatment: SVE (supraventricular extrasystoles) (80 mg/m^2 N = 6, Grade 3 + 4): 0 n (%) | TEAE related to study treatment: Stomatitis (80 mg/m^2 N = 6, Grade 3 + 4): 0 n (%) | TEAE related to study treatment: Thrombocytopenia (80 mg/m^2 N = 6, Grade 3 + 4): 3 (50.0) n (%) | TEAE related to study treatment: Anemia (80 mg/m^2 N = 6, Grade 4): 1 (16.7) n (%) | TEAE related to study treatment: Any (80 mg/m^2 N = 6, Grade 4): 4 (66.7) n (%) | TEAE related to study treatment: Atrial fibrillation (80 mg/m^2 N = 6, Grade 4): 0 n (%) | TEAE related to study treatment: Constipation (80 mg/m^2 N = 6, Grade 4): 0 n (%) | TEAE related to study treatment: ECG QT prolonged (80 mg/m^2 N = 6, Grade 4): 0 n (%) | TEAE related to study treatment: Fatigue (80 mg/m^2 N = 6, Grade 4): 0 n (%)

— PMC6247064 (Cancer Science, 2018)
